For assay [1], the target named is Dual specificity tyrosine-phosphorylation-regulated kinase 1B (Homo sapiens) (UniProt Q9Y463). The experiment in a line: Binding affinity to wild-type human full length DYRK1B (M1 to S629 residues) expressed in bacterial expression system assessed as residual binding level at 1 uM by Kinomescan method relative to control. The gist of the method: (§1)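 KINOMEscan competition binding against 468 purified kinases/mutants, test compound at 1 µM; residual binding relative to control.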

In assay [2] the target is Glycogen synthase kinase-3 alpha (Homo sapiens) (UniProt P49840). As to the kind of experiment: Binding affinity to wild-type human full length GSK3A (M1 to S483 residues) expressed in bacterial expression system assessed as residual binding level at 1 uM by Kinomescan method relative to control. In outline:
(§2)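 Single-concentration (1 μM) competition-binding screen run by KINOMEscan against a panel of 468 purified kinases and mutants. The read-out is the relative binding activity of the test compound to each kinase.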

The target of assay [3] is Casein kinase I isoform gamma-3 (Homo sapiens) (UniProt Q9Y6M4). The experiment in a line: Binding affinity to wild-type human full length CSNK1G3 (M1 to K447 residues) expressed in bacterial expression system assessed as residual binding level at 1 uM by Kinomescan method relative to control. In outline:
as §1

The target in assay [4] is Serine/threonine-protein kinase DCLK1 (Homo sapiens) (UniProt O15075). As to the kind of experiment: Binding affinity to wild-type human partial length DCAMKL1 (L270 to A662 residues) expressed in mammalian expression system assessed as residual binding level at 1 uM by Kinomescan method relative to control. In outline:
(§3)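 Kinome-wide competition binding screen against a panel of 468 purified kinases/mutants, with the test compound at a single concentration of 1 μM. Read-out is the relative binding activity of each kinase in the presence of compound.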

Assay [5] has as its target Mast/stem cell growth factor receptor Kit (Homo sapiens, UniProt P10721). As to the kind of experiment: Binding affinity to wild-type human partial length KIT (I571 to D952 residues) expressed in bacterial expression system assessed as residual binding level at 1 uM by Kinomescan method relative to control.
Assay [6] concerns the target Ribosomal protein S6 kinase alpha-4 (Homo sapiens) (UniProt O75676). As to the kind of experiment: Binding affinity to wild-type human partial length C-terminal RPS6KA4 kinase domain 2 (M375 to T705 residues) expressed in mammalian expression system assessed as residual binding level at 1 uM by Kinomescan method relative to control.
In assay [7] the target is Ephrin type-A receptor 4 (Homo sapiens) (UniProt P54764). The experiment in a line: Binding affinity to wild-type human partial length EPHA4 (T601 to R897 residues) expressed in bacterial expression system assessed as residual binding level at 1 uM by Kinomescan method relative to control. In outline:
as §3

Assay [8] concerns the target Mitogen-activated protein kinase 13 (Homo sapiens) (UniProt O15264). As to the kind of experiment: Binding affinity to wild-type human full length p38-delta (M1 to L365 residues) expressed in bacterial expression system assessed as residual binding level at 1 uM by Kinomescan method relative to control. The gist of the method:
as §1

The target of assay [9] is Mitogen-activated protein kinase 11 (Homo sapiens) (UniProt Q15759). As to the kind of experiment: Binding affinity to wild-type human full length p38-beta (M1 to Q364 residues) expressed in bacterial expression system assessed as residual binding level at 1 uM by Kinomescan method relative to control. The gist of the method: (§4)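 Single-concentration KINOMEscan (DiscoverX) binding screen at 1 μM against a panel of 468 purified kinases and mutants. The read-out is binding relative to control.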
Mitogen-activated protein kinase 11 (Homo sapiens), sequence (Q15759 whole entry, the tested form may be a part): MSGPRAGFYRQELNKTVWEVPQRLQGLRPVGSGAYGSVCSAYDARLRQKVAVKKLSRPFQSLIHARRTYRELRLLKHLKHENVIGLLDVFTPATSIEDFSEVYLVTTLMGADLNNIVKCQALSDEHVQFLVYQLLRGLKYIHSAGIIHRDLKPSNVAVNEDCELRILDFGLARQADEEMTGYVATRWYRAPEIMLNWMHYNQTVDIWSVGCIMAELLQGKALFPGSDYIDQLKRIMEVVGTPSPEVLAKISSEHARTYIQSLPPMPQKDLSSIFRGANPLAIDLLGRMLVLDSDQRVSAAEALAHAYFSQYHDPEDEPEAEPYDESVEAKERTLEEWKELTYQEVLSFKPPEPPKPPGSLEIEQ

Assay [10] concerns the target Tyrosine-protein kinase JAK1 (Homo sapiens) (UniProt P23458). As to the kind of experiment: Binding affinity to wild-type human partial length JAK1 JH2 pseudokinase domain (R537 to D855 residues) expressed in mammalian expression system assessed as residual binding level at 1 uM by Kinomescan method relative to control.
Assay [11] has as its system Phosphatidylinositol 4,5-bisphosphate 3-kinase catalytic subunit alpha isoform (Homo sapiens), P42336 [M1043I]. As to the kind of experiment: Binding affinity to human partial length PIK3CA M1043I mutant (R108 to N1068 residues) expressed in mammalian expression system assessed as residual binding level at 1 uM by Kinomescan method relative to control. In outline: (§5)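 Kinome-wide single-concentration binding screen (KINOMEscan) at 1 μM against a panel of 468 purified kinases and mutants. Read-out is relative binding of each kinase compared with control. Selectivity across the panel was summarised as an S(10) score.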

The test system of assay [12] is Mast/stem cell growth factor receptor Kit (Homo sapiens), P10721 [V559D,V654A]. As to the kind of experiment: Binding affinity to human partial length KIT V559D/V654A double mutant (Y545 to D952 residues) expressed in bacterial expression system assessed as residual binding level at 1 uM by Kinomescan method relative to control. In outline:
as §5

Assay [13] concerns the target Serine/threonine-protein kinase 24 (Homo sapiens) (UniProt Q9Y6E0). The experiment in a line: Binding affinity to wild-type human partial length MST3 (A30 to S311 residues) expressed in bacterial expression system assessed as residual binding level at 1 uM by Kinomescan method relative to control.
The target in assay [14] is Ribosomal protein S6 kinase alpha-2 (Homo sapiens) (UniProt Q15349). The experiment in a line: Binding affinity to wild-type human partial length N-terminal RSK3 kinase domain 1 (M1 to Q385 residues) expressed in bacterial expression system assessed as residual binding level at 1 uM by Kinomescan method relative to control.
For assay [15], the target named is Activin receptor type-1 (Homo sapiens) (UniProt Q04771). As to the kind of experiment: Binding affinity to wild-type human ACVR1 (C188 to C509 residues) expressed in bacterial expression system assessed as residual binding level at 1 uM by Kinomescan method relative to control. In outline:
as §2

Assay [16] addresses Dual specificity protein kinase CLK3 (Homo sapiens) (UniProt P49761). The experiment in a line: Binding affinity to wild-type human full length CLK3 (M1 to R490 residues) expressed in bacterial expression system assessed as residual binding level at 1 uM by Kinomescan method relative to control. In outline: as §1
The test system of assay [17] is Tyrosine-protein kinase ABL1 (Homo sapiens), P00519 [Q252H]. As to the kind of experiment: Binding affinity to human phosphorylated ABL1 Q252H mutant expressed in mammalian expression system assessed as residual binding level at 1 uM by Kinomescan method relative to control. In outline:
as §2

The target of assay [18] is G protein-coupled receptor kinase 3 (Homo sapiens) (UniProt P35626). As to the kind of experiment: Binding affinity to wild-type human full length GRK3 (M1 to L688 residues) expressed in mammalian expression system assessed as residual binding level at 1 uM by Kinomescan method relative to control. The gist of the method: as §2
G protein-coupled receptor kinase 3 (Homo sapiens), sequence (P35626 whole entry, the tested form may be a part): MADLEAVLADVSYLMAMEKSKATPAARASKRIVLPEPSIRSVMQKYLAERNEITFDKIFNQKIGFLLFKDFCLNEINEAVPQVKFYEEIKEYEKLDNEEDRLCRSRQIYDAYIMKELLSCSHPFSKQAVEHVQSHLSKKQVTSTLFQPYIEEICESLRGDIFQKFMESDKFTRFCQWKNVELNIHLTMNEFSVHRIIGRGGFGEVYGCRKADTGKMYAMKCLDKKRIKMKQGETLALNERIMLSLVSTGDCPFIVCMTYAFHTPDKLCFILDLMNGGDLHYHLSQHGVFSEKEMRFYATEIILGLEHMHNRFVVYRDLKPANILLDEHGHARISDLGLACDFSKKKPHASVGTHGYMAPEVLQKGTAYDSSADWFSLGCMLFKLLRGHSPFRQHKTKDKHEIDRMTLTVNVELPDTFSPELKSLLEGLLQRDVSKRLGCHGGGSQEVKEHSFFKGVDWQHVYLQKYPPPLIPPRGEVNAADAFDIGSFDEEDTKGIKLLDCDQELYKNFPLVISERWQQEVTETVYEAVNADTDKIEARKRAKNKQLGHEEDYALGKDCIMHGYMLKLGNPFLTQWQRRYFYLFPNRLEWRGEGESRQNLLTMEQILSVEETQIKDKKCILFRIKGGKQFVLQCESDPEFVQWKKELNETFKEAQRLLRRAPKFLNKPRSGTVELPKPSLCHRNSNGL
Assay [19] addresses Tyrosine-protein kinase Tec (Homo sapiens) (UniProt P42680). The experiment in a line: Binding affinity to wild-type human partial length TEC (L341 to D620 residues) expressed in bacterial expression system assessed as residual binding level at 1 uM by Kinomescan method relative to control.
Assay [20] has as its target Mitogen-activated protein kinase kinase kinase 6 (Homo sapiens) (UniProt O95382). The experiment in a line: Binding affinity to wild-type human partial length ASK2 (M278 to R972 residues) expressed in mammalian expression system assessed as residual binding level at 1 uM by Kinomescan method relative to control. The gist of the method: as §4
Assay [21] concerns the target Cyclin-dependent kinase-like 1 (Homo sapiens) (UniProt Q00532). As to the kind of experiment: Binding affinity to wild-type human full length CDKL1 (M1 to I358 residues) expressed in mammalian expression system assessed as residual binding level at 1 uM by Kinomescan method relative to control. In outline:
as §2

Mitogen-activated protein kinase 13 (Homo sapiens), sequence (O15264 whole entry, the tested form may be a part): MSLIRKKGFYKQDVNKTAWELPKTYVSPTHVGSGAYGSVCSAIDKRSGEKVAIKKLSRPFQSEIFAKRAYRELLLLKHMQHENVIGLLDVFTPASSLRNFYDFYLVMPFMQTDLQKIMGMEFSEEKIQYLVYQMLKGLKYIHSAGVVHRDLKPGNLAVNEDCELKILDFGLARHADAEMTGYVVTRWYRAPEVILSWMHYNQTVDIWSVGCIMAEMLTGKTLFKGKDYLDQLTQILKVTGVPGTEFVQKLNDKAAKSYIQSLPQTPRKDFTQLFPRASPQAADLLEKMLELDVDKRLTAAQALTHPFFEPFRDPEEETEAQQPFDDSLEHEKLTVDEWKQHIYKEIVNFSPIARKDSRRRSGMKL
Mitogen-activated protein kinase kinase kinase 6 (Homo sapiens), sequence (O95382 whole entry, the tested form may be a part): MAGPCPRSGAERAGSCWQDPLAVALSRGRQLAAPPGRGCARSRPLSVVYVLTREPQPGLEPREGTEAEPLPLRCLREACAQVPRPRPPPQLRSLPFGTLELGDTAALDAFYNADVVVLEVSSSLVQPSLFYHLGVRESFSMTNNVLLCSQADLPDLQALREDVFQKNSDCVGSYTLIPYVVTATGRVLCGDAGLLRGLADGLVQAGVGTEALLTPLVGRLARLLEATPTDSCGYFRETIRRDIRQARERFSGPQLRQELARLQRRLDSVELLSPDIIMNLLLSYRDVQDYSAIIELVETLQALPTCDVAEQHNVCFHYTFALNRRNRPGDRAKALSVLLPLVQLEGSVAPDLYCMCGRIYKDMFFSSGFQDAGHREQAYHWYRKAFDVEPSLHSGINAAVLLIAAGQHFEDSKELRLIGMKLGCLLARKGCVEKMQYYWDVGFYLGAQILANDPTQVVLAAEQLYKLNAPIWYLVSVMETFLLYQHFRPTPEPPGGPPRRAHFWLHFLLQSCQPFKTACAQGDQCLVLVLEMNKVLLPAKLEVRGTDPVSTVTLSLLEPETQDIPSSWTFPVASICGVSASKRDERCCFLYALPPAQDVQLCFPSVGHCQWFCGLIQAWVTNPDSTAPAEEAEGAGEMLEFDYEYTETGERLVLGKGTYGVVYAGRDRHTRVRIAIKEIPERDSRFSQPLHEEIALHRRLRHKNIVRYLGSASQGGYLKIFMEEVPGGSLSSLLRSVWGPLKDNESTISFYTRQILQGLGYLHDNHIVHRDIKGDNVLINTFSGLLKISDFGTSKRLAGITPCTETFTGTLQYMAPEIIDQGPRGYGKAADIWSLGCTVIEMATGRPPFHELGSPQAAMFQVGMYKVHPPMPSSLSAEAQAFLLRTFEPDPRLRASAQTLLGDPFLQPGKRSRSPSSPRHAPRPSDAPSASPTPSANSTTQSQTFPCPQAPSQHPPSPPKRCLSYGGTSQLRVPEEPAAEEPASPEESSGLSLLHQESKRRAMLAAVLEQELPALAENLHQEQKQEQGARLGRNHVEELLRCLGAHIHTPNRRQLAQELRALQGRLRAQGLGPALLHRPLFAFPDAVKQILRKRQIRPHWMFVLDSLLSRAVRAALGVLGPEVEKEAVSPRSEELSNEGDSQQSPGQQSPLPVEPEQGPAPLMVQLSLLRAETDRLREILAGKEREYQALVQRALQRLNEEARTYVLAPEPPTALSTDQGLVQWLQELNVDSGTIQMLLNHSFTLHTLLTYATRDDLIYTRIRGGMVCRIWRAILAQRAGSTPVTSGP
Phosphatidylinositol 4,5-bisphosphate 3-kinase catalytic subunit alpha isoform (Homo sapiens), P42336 [M1043I], sequence (P42336 whole entry M1043I, the tested form may be a part, canonical isoform): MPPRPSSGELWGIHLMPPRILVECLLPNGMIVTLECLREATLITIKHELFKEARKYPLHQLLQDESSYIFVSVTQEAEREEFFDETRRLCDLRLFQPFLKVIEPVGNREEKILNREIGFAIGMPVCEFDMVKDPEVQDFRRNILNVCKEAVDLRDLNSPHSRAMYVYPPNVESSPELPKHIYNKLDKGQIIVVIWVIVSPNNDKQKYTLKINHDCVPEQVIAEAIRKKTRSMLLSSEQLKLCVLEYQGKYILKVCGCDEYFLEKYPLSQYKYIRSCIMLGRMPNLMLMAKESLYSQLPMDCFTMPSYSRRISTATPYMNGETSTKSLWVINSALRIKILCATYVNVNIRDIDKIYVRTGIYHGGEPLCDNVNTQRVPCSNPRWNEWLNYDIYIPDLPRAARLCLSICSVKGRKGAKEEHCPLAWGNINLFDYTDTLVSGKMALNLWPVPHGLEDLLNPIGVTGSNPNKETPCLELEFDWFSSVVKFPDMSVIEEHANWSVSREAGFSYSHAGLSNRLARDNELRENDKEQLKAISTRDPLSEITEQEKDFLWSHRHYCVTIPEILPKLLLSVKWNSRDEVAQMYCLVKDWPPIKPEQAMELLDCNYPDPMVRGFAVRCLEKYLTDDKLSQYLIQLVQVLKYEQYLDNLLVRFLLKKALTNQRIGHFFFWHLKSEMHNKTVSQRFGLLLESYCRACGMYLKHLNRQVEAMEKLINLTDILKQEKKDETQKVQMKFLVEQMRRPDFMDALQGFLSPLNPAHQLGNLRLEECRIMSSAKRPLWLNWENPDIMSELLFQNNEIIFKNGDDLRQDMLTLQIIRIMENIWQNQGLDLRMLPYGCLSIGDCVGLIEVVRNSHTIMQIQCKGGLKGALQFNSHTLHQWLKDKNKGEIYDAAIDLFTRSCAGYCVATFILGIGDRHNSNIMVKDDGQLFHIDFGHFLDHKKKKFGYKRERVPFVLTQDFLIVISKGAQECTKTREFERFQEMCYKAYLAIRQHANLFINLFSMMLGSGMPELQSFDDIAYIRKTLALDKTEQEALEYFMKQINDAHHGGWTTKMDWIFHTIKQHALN
Glycogen synthase kinase-3 alpha (Homo sapiens), sequence (P49840 2-483 limits assumed): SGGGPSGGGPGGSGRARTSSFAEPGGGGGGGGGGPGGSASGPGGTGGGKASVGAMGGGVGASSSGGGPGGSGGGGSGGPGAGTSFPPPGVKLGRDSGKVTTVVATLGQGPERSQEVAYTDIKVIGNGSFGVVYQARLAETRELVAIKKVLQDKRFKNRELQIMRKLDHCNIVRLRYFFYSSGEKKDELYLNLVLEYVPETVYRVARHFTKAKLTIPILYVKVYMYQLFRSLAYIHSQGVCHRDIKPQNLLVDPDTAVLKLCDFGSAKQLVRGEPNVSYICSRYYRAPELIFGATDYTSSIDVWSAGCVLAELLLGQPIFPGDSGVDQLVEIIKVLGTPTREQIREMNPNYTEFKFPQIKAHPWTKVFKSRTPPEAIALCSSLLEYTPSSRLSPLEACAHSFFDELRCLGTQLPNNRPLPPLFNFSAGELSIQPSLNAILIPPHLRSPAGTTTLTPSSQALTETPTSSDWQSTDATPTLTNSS
Serine/threonine-protein kinase 24 (Homo sapiens), sequence (Q9Y6E0 whole entry, looked up, the tested form may be a part): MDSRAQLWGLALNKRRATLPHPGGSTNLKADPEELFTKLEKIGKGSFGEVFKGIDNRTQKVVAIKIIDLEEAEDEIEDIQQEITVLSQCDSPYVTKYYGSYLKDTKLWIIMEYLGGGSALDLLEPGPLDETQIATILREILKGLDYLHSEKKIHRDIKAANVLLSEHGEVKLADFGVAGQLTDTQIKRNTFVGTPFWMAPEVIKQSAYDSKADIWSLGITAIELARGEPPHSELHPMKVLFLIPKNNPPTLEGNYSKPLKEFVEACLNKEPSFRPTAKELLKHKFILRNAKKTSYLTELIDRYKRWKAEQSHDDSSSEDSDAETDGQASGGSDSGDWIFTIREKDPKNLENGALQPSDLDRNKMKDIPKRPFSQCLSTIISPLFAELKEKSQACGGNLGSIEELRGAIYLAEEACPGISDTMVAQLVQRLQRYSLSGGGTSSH

As to `Cc1ccc(NC(=O)c2ccc(CN(CCN(C)C)C(=O)c3cccnc3)cc2)cc1Nc1nccc(-c2cccnc2)n1`, the Activity in [1] was found to be 51%; in assay [2] it was 100%; in assay [3], 92%; in assay [4] it was 78%; in assay [5], 2.2%; in assay [6] it was 100%. The Activity was 94% in assay [7]; 79% in assay [8]; 100% in [9]; 78% in assay [10]; 100% in [11]; 25% in assay [12]. The Activity worked out at 100% in [13]; 94% in assay [14]; 99% in [15]; 94% in assay [16]; 100% in [17]; 98% in assay [18]. The Activity is 100% in assay [19], 100% in assay [20] and 85% in assay [21].

Source of the values: ChEMBL document CHEMBL4229344 (Eur J Med Chem, 2018).
